ChEMBL document CHEMBL5226322, “Harnessing the Role of HDAC6 in Idiopathic Pulmonary Fibrosis: Design, Synthesis, Structural Analysis, and Biological Evaluation of Potent Inhibitors” (J Med Chem, 2021)
The source made the active and inactive calls. No cut-off for these calls is given here.

How the values were obtained:
[1] = Chemical stability of the compound at pH 3 incubated for 24 hrs by HPLC-UV analysis; type: physicochemical; details: buffer, read-out: Stability
How it was run: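 Compound from 10 mM DMSO stock diluted to 250 μM (2.5% DMSO) in 50 mM acetic acid, pH 3.0. Held 24 h at 25 °C with orbital shaking. Analysed by RP-18 HPLC with UV at 254 nm. Percent remaining = peak area at 24 h / peak area at T0 × 100. Run in triplicate and averaged.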

[2] = Metabolic stability in human liver microsome assessed as intrinsic clearance at 5 uM in presence of NADPH incubated up to 60 mins by HPLC analysis; type: ADME; details: microsomes, 1 h
How it was run: (§1)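 Compound at 5 μM, added in MeCN, incubated at 37 °C in 100 mM phosphate buffer pH 7.4 with 0.5 mg/mL human liver microsomal protein. Reaction started with an NADPH-generating system (2 mM NADPH, glucose-6-phosphate, G6P dehydrogenase, MgCl2). Stopped with MeCN at time points over 0–60 min. Remaining compound measured by RP-18 HPLC-UV at 254 nm, in triplicate. First-order depletion constant k; CLint = k × incubation volume / microsomal protein.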

[3] = target: T1, Histone deacetylase 8 (Homo sapiens, UniProt Q9BY41); experiment: Inhibition of human recombinant HDAC8 using FLUOR DE LYS fluorometric substrate pre-incubated for 15 mins and followed by substrate addition and measured after 60 mins by microplate reader assay
T1 sequence (Q9BY41 whole entry): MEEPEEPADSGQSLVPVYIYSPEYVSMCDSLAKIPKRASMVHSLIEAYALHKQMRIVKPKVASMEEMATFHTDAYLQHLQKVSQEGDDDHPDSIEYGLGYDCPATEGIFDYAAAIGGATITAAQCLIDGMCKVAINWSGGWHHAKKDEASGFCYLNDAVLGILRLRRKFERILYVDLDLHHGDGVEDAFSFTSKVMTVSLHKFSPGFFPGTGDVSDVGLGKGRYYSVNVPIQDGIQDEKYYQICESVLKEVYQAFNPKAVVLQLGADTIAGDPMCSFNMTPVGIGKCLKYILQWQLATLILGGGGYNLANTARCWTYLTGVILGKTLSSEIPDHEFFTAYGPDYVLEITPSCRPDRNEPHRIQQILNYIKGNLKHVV
How it was run: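 Recombinant human HDAC8 at 0.45 U/reaction with 0.5% DMSO; DMSO-only enzyme served as control. Enzyme preincubated 15 min with compound, then Fluor de Lys substrate added (50 μM final) for 1 h at 30 °C. Quenched with 2 μM TSA in Developer II for a further 1 h at 30 °C. Fluorescence read at ex 370/em 450 nm. IC50 from nonlinear dose-response fit.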

[4] = Inhibition of cell proliferation in IPF patient derived human Airway basal cell incubated for 14 days by MTT assay; type: functional, cell-based; details: 336 h
How it was run: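 IPF patient airway basal cell 3D organoid cultures (10⁴ cells in Matrigel, 1:1 BEGM/DMEM) treated 14 days at 1–50 nM, medium changed weekly. Proliferation read by colorimetric MTT on day 14. Mean ± SEM of triplicates, n=3; repeated-measures ANOVA/Friedman test. Reported IC50 is the mean of the count-based and MTT-based IC50s.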

[5] = target: Histone deacetylase 1 (Homo sapiens, UniProt Q13547); experiment: Inhibition of human recombinant HDAC1 using ZMAL (Z-(Ac)Lys-AMC) as fluorogenic substrate incubated for 120 mins by microplate reader assay
Chain of Histone deacetylase 1 (Q13547 whole entry): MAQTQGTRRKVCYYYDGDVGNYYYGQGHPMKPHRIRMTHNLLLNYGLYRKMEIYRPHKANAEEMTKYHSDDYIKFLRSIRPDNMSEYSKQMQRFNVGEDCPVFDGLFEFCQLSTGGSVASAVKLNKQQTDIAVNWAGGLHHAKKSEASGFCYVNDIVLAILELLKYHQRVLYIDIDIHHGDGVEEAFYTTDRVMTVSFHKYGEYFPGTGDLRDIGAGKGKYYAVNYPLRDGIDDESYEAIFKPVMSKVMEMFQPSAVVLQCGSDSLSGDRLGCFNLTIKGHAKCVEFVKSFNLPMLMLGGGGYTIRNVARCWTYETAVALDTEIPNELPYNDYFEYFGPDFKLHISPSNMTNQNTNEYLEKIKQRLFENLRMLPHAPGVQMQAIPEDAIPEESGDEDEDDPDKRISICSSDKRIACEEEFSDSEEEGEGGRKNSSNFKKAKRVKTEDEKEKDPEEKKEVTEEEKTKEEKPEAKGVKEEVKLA

[6] = target: T2, Protein deacetylase HDAC6 (Homo sapiens) (UniProt Q9UBN7); experiment: Inhibition of HDAC6 in human U87 cells assessed as increase in acetylation of alpha-tubulin at 5 uM incubated for 30 hrs by western blot analysis; type: cell-based
T2 sequence (whole entry): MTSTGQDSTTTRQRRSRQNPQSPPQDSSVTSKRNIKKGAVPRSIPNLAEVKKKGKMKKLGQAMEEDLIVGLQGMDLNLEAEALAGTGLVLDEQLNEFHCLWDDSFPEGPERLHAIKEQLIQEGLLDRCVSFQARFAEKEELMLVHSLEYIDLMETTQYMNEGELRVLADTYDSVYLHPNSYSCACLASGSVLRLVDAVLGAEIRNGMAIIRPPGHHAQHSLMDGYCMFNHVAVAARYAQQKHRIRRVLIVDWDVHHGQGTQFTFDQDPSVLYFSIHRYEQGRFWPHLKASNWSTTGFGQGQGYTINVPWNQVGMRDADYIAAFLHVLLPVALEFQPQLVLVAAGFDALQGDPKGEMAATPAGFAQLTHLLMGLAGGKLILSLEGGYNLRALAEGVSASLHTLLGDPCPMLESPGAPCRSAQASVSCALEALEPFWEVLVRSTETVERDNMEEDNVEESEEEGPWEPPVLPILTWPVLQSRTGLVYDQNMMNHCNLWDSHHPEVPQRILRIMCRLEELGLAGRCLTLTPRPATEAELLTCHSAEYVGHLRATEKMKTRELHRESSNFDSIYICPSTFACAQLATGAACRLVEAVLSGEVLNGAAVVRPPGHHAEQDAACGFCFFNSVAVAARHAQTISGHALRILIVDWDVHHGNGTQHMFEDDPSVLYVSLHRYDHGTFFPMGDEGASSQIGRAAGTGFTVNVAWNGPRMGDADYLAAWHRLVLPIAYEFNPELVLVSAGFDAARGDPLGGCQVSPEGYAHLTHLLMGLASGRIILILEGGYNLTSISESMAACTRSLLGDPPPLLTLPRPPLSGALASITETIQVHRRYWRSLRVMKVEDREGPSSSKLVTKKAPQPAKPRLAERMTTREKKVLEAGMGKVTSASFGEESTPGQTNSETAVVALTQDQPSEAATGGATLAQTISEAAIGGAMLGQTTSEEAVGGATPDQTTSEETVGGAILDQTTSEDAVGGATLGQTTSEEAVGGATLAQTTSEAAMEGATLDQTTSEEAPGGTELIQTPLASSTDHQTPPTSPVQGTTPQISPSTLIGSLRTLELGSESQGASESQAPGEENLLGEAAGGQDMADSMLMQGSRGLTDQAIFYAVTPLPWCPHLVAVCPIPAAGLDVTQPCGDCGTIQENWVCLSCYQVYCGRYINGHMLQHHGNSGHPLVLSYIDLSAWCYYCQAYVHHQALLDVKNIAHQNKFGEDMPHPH
How it was run: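 Whole lysates (35 μg) and acid-extracted histones (2 μg) run on SDS-PAGE and blotted for acetylated tubulin or acetyl-histone H3; GAPDH or H4 as loading controls.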

[7] = test system: Airway basal cell; experiment: Inhibition of spheroid count in IPF patient derived human Airway basal cell assessed as reduction in sphere count at 20 to 50 nM incubated for 14 days by Bright-field microscopy analysis; type: functional, cell-based; details: dose 20-50 nM, time 14.0 day
How it was run: (§2)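 Airway basal cells from bronchial brushings of IPF patients, 10⁴ cells in Matrigel on transwell inserts with 1:1 BEGM/DMEM. Treated 14 days (1–50 nM per methods; 0.1–50 nM per legend), medium changed every 7 days.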

[8] = Metabolic stability in human liver microsome assessed as apparent decay constant at 5 uM in presence of NADPH incubated up to 60 mins by HPLC analysis; type: ADME; details: microsomes, 1 h; how it was run: as §1
[9] = Inhibition of spheroid count in IPF patient derived human Airway basal cell incubated for 14 days by Bright-field microscopy analysis; type: functional, cell-based; how it was run: as §2

SMILES | remaining at 24 h [1] [%] | CLH [2] [µL/min/mg] | IC50 [3] [µM] | IC50 [4] [µM] | IC50 [5] [µM] | inhibition [6] | inhibition [7] | K [8] [min⁻¹] | IC50 [9] [µM]
CN1CCC2(CC1)c1ccccc1N(Cc1ccc(C(=O)NO)cc1)C2c1ccccc1F (racemic) | 98 | 27.43 | 3.49 | 0.00016 | 4.85 | Active | Active | 0.01297 | 0.00638
CC1(C)c2ccccc2N(Cc2ccc(C(=O)NO)cc2)C1c1cccnc1 (racemic) | 89 | 25.46 | 2.17 | 0.00731 | 5.33 | Active | Active | 0.01357 | 0.00731
